Results on 1 compound are retold here after PubChem BioAssay AID623977 (Vanderbilt High Throughput Screening Facility, 2012).

For this experiment, the target named is G protein-activated inward rectifier potassium channel 2 (Homo sapiens) + G protein-activated inward rectifier potassium channel 1 (Homo sapiens) (UniProt P48051+P48549). Briefly: GIRK1/2 channel activators by patch clamp, confirmation, orthogonal assay for GIRK activator project, HEK-293 hGIRK1/2, whole-cell voltage clamp, Ba2+-sensitive current (AID 623977). As to conditions: HEK-293 hGIRK1/2, whole-cell patch clamp current. In short, it runs like this: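 Assay system: HEK-293 cells stably expressing human GIRK1/2 channels; Buffer or medium: 20 mM K+ bath, pH 7.4, KCl pipette solution; Dosing: test compound diluted in 20 mM K+ bath solution; Timing: recordings 24–72 h post-plating; Signal: whole-cell patch clamp, -70 mV.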
Chain of G protein-activated inward rectifier potassium channel 2 (Homo sapiens) + G protein-activated inward rectifier potassium channel 1 (Homo sapiens) (P48051 whole entry, looked up): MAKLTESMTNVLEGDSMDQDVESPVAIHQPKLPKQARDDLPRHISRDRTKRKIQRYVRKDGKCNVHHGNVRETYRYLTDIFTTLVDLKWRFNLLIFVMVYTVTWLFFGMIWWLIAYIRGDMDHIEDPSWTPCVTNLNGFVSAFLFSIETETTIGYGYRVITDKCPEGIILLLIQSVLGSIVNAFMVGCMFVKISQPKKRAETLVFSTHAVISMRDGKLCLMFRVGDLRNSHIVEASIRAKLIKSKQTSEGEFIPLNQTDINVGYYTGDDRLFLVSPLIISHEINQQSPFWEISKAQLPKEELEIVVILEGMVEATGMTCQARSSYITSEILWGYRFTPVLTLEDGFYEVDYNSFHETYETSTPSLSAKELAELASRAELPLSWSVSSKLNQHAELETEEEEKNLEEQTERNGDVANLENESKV
Chain of G protein-activated inward rectifier potassium channel 2 (Homo sapiens) + G protein-activated inward rectifier potassium channel 1 (Homo sapiens) (P48549 whole entry, looked up): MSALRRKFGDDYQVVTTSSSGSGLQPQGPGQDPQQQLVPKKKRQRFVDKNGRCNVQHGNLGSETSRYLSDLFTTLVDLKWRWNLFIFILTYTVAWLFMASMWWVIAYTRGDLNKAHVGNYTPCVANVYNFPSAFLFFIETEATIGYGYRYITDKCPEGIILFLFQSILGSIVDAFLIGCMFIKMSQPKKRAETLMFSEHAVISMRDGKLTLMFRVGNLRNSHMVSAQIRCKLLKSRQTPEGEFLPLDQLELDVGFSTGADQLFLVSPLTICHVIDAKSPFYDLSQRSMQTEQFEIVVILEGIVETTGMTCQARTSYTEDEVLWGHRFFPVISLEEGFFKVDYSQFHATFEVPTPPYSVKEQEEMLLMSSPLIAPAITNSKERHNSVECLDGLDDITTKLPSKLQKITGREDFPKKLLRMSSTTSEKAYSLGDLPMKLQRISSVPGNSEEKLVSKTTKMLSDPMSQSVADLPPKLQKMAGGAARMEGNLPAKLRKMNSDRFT

SMILES strings stand for the structures.

What is called EC50 is the midpoint of the concentration-response curve.

Take `Cc1cc(NC(=O)Nc2ccc(F)c(F)c2)n(-c2ccccc2)n1`: the EC50 is 54.1 nM.
